Rows were chosen to be rich in hits. Some 3.7% of all compounds tested hit in one or more screens of this group.
Yeast life ext: compounds extending yeast replicative lifespan, primary screen, S. cerevisiae, OD615; S. cerevisiae growth with nicotinamide; deaD strain in restrictive glucose medium; inhibition of the nicotinamide effect, % at 10 µM; 0.68% of 130,000 active; AID 775, 2007;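 active means inhibition above a set limit, placed 3 SD over the median of all compounds, cut at about 26% in these data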
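Assay system: engineered S. cerevisiae DeaD replicative-lifespan strain, galactose-grown log-phase cells; Buffer or medium: CSMM-D glucose medium, restrictive; Probe or stimulus: nicotinamide 1.5 mM; Compound: single dose 10 µM compound, 0.25% DMSO; Schedule: 4 h preincubation then 48 h treatment at 30 °C; Technique: OD615 measurement.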
RAM inhibit: inhibitors of the yeast RAM network, primary screen, dse1pr::URA3 reporter, 5-FOA selection; S. cerevisiae dse1pr::URA3 reporter, 5-FOA growth OD615, 2 d; analog-sensitive cbk1-as2 kinase mutant strain; inhibition, % at 50 µM; 1.8% of 190,000 active;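 active means inhibition above a set limit, 3 SD over mean compound inhibition, cut at about 8.4% in these data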;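 further: inhibition rescues growth on 5-FOA so higher OD means more RAM inhibition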
Efa HMGR inh: inhibitors of E. faecalis class II HMGR, primary screen, biochemical, Enterococcus faecalis | HMG-CoA reductase (Enterococcus faecalis, mvaE) | purified E. faecalis HMGR, NADPH absorbance 340 nm kinetic | inhibition, % at 10 µM | 0.41% of 190,000 active;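 active means inhibition above a set limit, the median over all tested compounds plus 3 SD, cut at about 9.5% in these data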;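 further: enzyme runs in reverse so mevalonate oxidation gives rising NADPH absorbance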
Insulin prom inh: inhibitors of insulin promoter-driven GFP, primary screen, imaging, TRM-6 cells, eGFP reporter, cell count | inhibition, % at 2 µM | 0.9% of 130,000 active | reporter expression induced with tamoxifen;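 active means inhibition above the mean plus 3 SD, with well images judged a real hit on visual review, cut at about 60% in these data, passing the limit was not always enough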
BB579 growth dn: growth inhibitors of yeast BB579 in restrictive medium, primary screen, yeast lifespan-shortening project, S. cerevisiae; OD615, 48 h; inhibition, % at 10 µM; 0.51% of 140,000 active;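 active means inhibition above a set limit, 3 SD over the mean compound inhibition, cut at about 44% in these data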
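Test system: Saccharomyces cerevisiae DeaD strain BB579, replicative lifespan model yeast | Buffer or medium: Restrictive CSMM-D medium | Doses: One dose, 10 µM compound with 0.25% DMSO | Incubation: 48 h exposure, 30 °C | Detection: Culture absorbance at 615 nm | Control set: Amphotericin B at 10 µg/mL as positive control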
Large screens that a line does not name were inactive.

Cc1ccc(C(=O)c2c(C)oc3c2C(=O)C(=O)c2ccccc2-3)cc1	BB579 growth dn 70
COCCn1c(=O)[nH]c2cc(C(=O)NCCc3ccc(S(N)(=O)=O)cc3)ccc2c1=O	none (no result: Yeast life ext, Insulin prom inh, BB579 growth dn)
COc1ccc(CCNC(=O)c2c(O)c3cccc4c3n(c2=O)CC4)cc1	RAM inhibit 8.5
CC(=O)OC1C2CCC1C([N+]1(C)CCCCC1)CC2 (stereo not given)	none (no result: Yeast life ext, BB579 growth dn)
COc1cccc(CNC(=O)CCC2CCCN(c3cc(C)nc(N4CCCC4)n3)C2)c1 (stereo not given)	none (no result: Yeast life ext, Insulin prom inh, BB579 growth dn)
COc1ccc(C(=O)N/N=C/C2CC=CCC2)cc1OC (stereo not given)	none (no result: Yeast life ext, BB579 growth dn)
Cc1cc(/C=C2/NC(=O)N(Cc3ccccc3F)C2=O)c(C)n1C	Yeast life ext 27
O=[N+]([O-])c1cc(CN2CCN(c3cccc(C(F)(F)F)c3)CC2)c2cccnc2c1O	none (no result: Yeast life ext, BB579 growth dn)
O=C(c1cccc(F)c1)n1nnc2ccccc21	Insulin prom inh 81
COc1ccc(C(=O)O)cc1S(=O)(=O)Nc1cccc(C(F)(F)F)c1	none
Cc1nnc(SCCCN2C(=O)c3ccccc3C2=O)o1	none (no result: Insulin prom inh)
Cc1ccc(O)c(-c2cc(-c3ccccc3C)[nH]n2)c1	Insulin prom inh inconclusive, BB579 growth dn 99
OCc1cc(-c2ccc(Cl)c(Cl)c2)on1	none (no result: Yeast life ext, BB579 growth dn)
O=C(Nc1ccccc1O)c1csc2c1CCCC2	none (no result: Yeast life ext, Insulin prom inh, BB579 growth dn)
CCn1c(NC(=O)c2ccco2)c(-c2ccccc2Cl)c(=O)c2ccccc21	Insulin prom inh 90.0
CCOC(=O)N1CCN(Cc2ccc(O)c3ncccc23)CC1	none (no result: Yeast life ext, Insulin prom inh, BB579 growth dn)
O=C(Nc1ccccc1-c1nnc(SCc2ccc(Cl)cc2Cl)o1)c1ccccc1	RAM inhibit 10 (no result: Insulin prom inh)
COc1ccccc1C(=O)NCc1ccccc1	none (no result: Yeast life ext)
Cc1ccc(S(=O)(=O)NNc2ccccc2)c(C)c1	none
Cc1c(Cc2ccccc2)sc(NC(=O)/C=C/c2cccc3ccccc23)c1C(N)=O	RAM inhibit 9.8 (no result: Insulin prom inh)
Cc1ccc(S(=O)(=O)NCC(=O)OCC(=O)Nc2cccc(S(=O)(=O)NC3=NCCCCC3)c2)cc1	Insulin prom inh 78 (no result: Yeast life ext, BB579 growth dn)
COc1cc(CNCC2CCCO2)ccc1OCC(N)=O (stereo not given)	none (no result: Yeast life ext, BB579 growth dn)
O=[N+]([O-])c1ccc(N=Nc2ccc(O)cc2O)cc1	BB579 growth dn 83
CCc1ccc(S(=O)(=O)NCCc2cn3ccsc3n2)s1	BB579 growth dn 46 (no result: Insulin prom inh)
O=C(CSCc1c(Cl)cccc1Cl)Nc1ccc2c(c1)OCO2	RAM inhibit 9.7
CCO/N=C/C1=C(O)C(C(=O)OC)C(C)(C)CC1=O (stereo not given)	none (no result: Yeast life ext, BB579 growth dn)
CCN(CC)S(=O)(=O)c1ccc2nc(SC)sc2c1	Insulin prom inh 79
Cc1ccc(Cl)cc1N1CCN(C(=O)Cc2ccc(-n3c(=O)[nH]c4ccsc4c3=O)cc2)CC1	none
C[C@@H](C(=O)Nc1ccc2ccccc2c1)[C@H]1C[C@]1(C)[C@H](NS(=O)(=O)c1ccccc1)c1ccccc1	none
CCn1c2ccc(C)cc2c2nc3cc(C(=O)O)ccc3nc21	BB579 growth dn 96 (no result: Insulin prom inh)
CC(=O)c1cccc(NC(=O)Nc2ccc3c(c2)N(C)C(=O)CS3)c1	RAM inhibit 8.5
Cc1cccc(C(=O)Oc2csc(=S)n2C(=O)c2cccc(C)c2)c1	BB579 growth dn 44 (no result: Yeast life ext)
O=C1/C(=C/c2ccc(O)cc2)SC(=S)N1Cc1cccnc1	none
Cn1c(=O)n(CC(=O)Nc2ccccc2)c2ccccc21	none (no result: Insulin prom inh)
COc1cc(NC(=O)c2ccc(NS(=O)(=O)c3c(C)noc3C)cc2)cc(OC)c1	RAM inhibit 11 (no result: Insulin prom inh)
Cc1cc(/C=C2/NC(=O)N(Cc3ccccc3F)C2=O)c(C)n1-c1ccccn1	none
CN(C(=O)COC(=O)c1ccc([N+](=O)[O-])cc1N)c1ccccc1	none (no result: Yeast life ext, Insulin prom inh, BB579 growth dn)
COc1ccccc1NC(=O)Cn1c2ccccc2c2nc3n(c(=O)c21)CCS3	none (no result: Yeast life ext, BB579 growth dn)
CCc1cc(C(=O)c2ccc(C)cc2)c(NC(=O)CCl)s1	RAM inhibit 9.2
CCCN1C(=O)/C(=C/c2ccncc2)SC1=S	Yeast life ext 54
COc1ccc(/C=N/NC(=O)c2ccc(Cn3cc([N+](=O)[O-])cn3)o2)c(OC)c1C	RAM inhibit 9.5 (no result: Insulin prom inh)
Cc1ccc(N2NC(=O)/C(=C\c3cc4c(cc3[N+](=O)[O-])OCO4)C2=O)cc1C	Yeast life ext 48.6

Screens deposited in PubChem by several laboratories.
